From PubChem BioAssay
Most compounds without a hit are left out; they make up all but 3% or so of the library.
SENP8 block-1: inhibitors of human SENP8 protease | inhibition, % at 20 µM | 0.64% of 360,000 active | AID 602440 | Q96LD8 | recombinant SENP8, Nedd8 substrate fluorescence; in the data active = inhibition mostly above about 40%, no sharp cut-off; inactive = mostly below about 27%
SENP8 block-2: blocks the human protease SENP8. 1.2% of 330,000 active. Q96LD8. AID 2540. inhibition, % at 10 µM. purified SENP8, Z-RLRGG-aminoluciferin cleavage, luminescence; in the data active = inhibition above about 50%
Apaf-1 inh: human Apaf-1 inhibition; O14727; reconstituted apoptosome caspase-3 activity, DEVD-Rh110 fluorescence; inhibition, % at 20 µM; 0.71% of 330,000 active; active = inhibition of at least 40% at 20 µM;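 note: plate controls were DMSO wells for no effect and DEVD-CHO caspase inhibitor wells for full effect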
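detection = Rh110 fluorescence intensity | test system = biochemical Apaf-1 apoptosome reconstitution | also added = cytochrome c and DEVD-Rh110 substrate | schedule = 30 min plus 50 min, RT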
UBC13 inh: blocks human UBC13 polyubiquitin chain formation | inhibition, % at 20 µM | P61088 | 0.47% of 330,000 active | AID 485273 | TR-FRET; in the data active = inhibition above about 45%, passing the limit was not always enough; inconclusive = no clear call, values can overlap the other calls
SENP7 block: inhibitors of human SENP7 protease | inhibition, % at 5 µM | recombinant SENP7, Z-RLRGG-aminoluciferin luminescence, 40 min | Q9BQF6 | 1.5% of 330,000 active;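 active = inhibition above about 50% at the single test dose, limit read from the data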;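 note: plate controls were DMSO with enzyme for no effect and no enzyme buffer wells for full effect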
SENP6 inh: SENP6 protease inhibition | Q9GZR1 | Recombinant SENP6 catalytic domain, aminoluciferin luminescence | inhibition, % at 10 µM | 1.8% of 330,000 active | AID 2599;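 active = inhibition above about 50% at the single tested dose, limit read from the data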;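 note: plate controls were DMSO wells with enzyme for no effect and DMSO wells lacking enzyme for full effect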
Casp3 UBC13 ctr: counter-screen for UBC13 inhibitors: human caspase-3 inhibition; shares compounds with UBC13 inh; Recombinant caspase-3, Caspase-Glo 3/7 luminescence, 60 min; inhibition, % at 20 µM; 4% of 1,400 active;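 active = mean inhibition across replicates above about 26%, limit read from the data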;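 note: plate controls were DMSO with caspase-3 for no effect and DMSO wells lacking enzyme for full effect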
Target sequence (P42574 whole entry, looked up): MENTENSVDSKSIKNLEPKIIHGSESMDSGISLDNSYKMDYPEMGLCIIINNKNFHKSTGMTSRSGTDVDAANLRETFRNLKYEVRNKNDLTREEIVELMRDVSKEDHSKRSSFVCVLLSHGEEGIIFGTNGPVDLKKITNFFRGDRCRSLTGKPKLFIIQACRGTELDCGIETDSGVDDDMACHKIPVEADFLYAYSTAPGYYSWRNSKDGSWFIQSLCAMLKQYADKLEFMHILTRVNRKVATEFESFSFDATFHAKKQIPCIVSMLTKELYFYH
UBC13 confirm: confirmation of human UBC13 polyubiquitin inhibitors | UBC13 polyubiquitination, TR-FRET, biochemical | inhibition, % at 10 µM | AID 488859 | 68% of 1,400 active | shares compounds with UBC13 inh; in the data active = inhibition above about 45%; inconclusive = no clear call, values can overlap the other calls
* marks the source's active call; other numbers are inactive results; ? = inconclusive; · = not tested or not shown; ! = a repeat was not active.

SMILES	SENP8 block-1	SENP8 block-2	Apaf-1 inh	UBC13 inh	SENP7 block	SENP6 inh	Casp3 UBC13 ctr	UBC13 confirm
CCCCCC[N+](=O)[O-]	-2	14	-6	4	2	-26	·	·
ClCCN1CCN(c2ccnc3cc(Cl)ccc23)CC1	15	3	-1	62*	16	-15	-2	90*
CCCCn1c(N)c(C(=O)NCCN2CCOCC2)c2nc3ccccc3nc21	-478	10	37	-8	9	37	·	·
Cc1cccc(N2CCc3c2nc2ccccc2c3N)c1	-419	-5	7	62*!	8	-5	0	47*
CCC(Oc1cc(Cl)ccc1Cl)C(=O)N1CCC2(CC1)OCCO2 (stereo not given)	9	5	-2	-2	-2	-6	·	·
Cc1cccc(NP2(=O)NCCCN2)c1	9	·	·	·	·	·	·	·
Clc1ccc(CCC(Cn2ccnc2)Sc2c(Cl)cccc2Cl)cc1 (stereo not given)	9	9	24	48*	-8	-1	-5	34
O=c1c2cc(Br)ccc2[nH]c(=S)n1-c1ccccc1	12	1	-21	46*	11	5	-4	?
N#CC(C#N)=Cc1ccc(O)c(O)c1	20	-7	-8	-65	8	-5	·	·
Cn1c(O)c(C=Nc2cccc(C(F)(F)F)c2)c(=O)n(C)c1=O	-21	-4	0	2	12	-5	·	·
COCc1cc(OC(=O)N(C)C)nc(-c2ccccc2)n1	27	-3	-13	5	4	-17	·	·
CCC1C(c2cc(OC)c(OC)c(OC)c2)c2cc3c(cc2OC1N1CCCC1)OCO3 (stereo not given)	16	·	·	·	·	·	·	·
O=C(C(=O)N1CCOCC1)c1cn(Cc2ccccc2)c2ccccc12	21	0	-4	45*	-3	15	0	37
Cc1ccc2c(c1)C1CN(C)CCC1N2C(=O)/C=C/c1ccc2c(c1)OCO2 (stereo not given)	12	-6	3	-12	3	-4	·	·
CN1[C@@H]2CC[C@H]1CC(OC1c3ccccc3CCc3ccccc31)C2 (stereo not given in full)	4	2	23	58*	9	-12	-2	37
Cc1cc(C)cc(NC2=NCCCS2)c1	6	0	-5	2	6	4	·	·
Cc1ccc2c(c1)C1C[N+](C)(CC(=O)c3ccc(Cl)cc3Cl)CCC1N2C(=O)c1ccc(F)cc1 (stereo not given)	-65	4	39	47*	8	-13	5	49*
C[C@]12C[C@H](O)[C@@H](O)CC1=CCC1C2CC[C@@]2(C)C1CC[C@@H]2O (stereo not given in full)	12	-1	0	-3	10	-20	·	·
CC(=O)N1N=C(c2c(O)n(C)c(=O)n(C)c2=O)CC1c1ccccc1 (stereo not given)	22	-1	-15	51*	-4	-7	2	22
Cc1cc(C(=O)OC(C)C(=O)Nc2ccccc2)c(C)n1C1CC1 (stereo not given)	5	·	·	·	·	·	·	·
Cc1ccc2c(c1)C1CN(C)CCC1N2C(=O)/C(C#N)=C/c1ccc2c(c1)OCO2 (stereo not given)	1	-6	-10	46*	-3	-4	1	56*
CSc1ncc(/C=C2/C(=O)NC(=O)N(c3ccc(Cl)cc3)C2=O)cn1	0	·	·	·	·	·	·	·
Cc1ccc2[nH]c(=S)n(-c3cccnc3)c(=O)c2c1	-3	-8	-5	50*	1	-5	-2	?
